The values below come from ChEMBL document CHEMBL4350999, “Enhanced tumor retention of NTSR1-targeted agents by employing a hydrophilic cysteine cathepsin inhibitor” (Eur J Med Chem, 2019).

A short description of series [1]: Drug uptake in kidney of SCID mouse xenografted with human HT-29 cells using 177Lu labelled compound at 0.37 MBq/mouse, iv co-treated with D-lysine at 40 mg/kg measured at 24 hrs by gamma counter analysis. Format: ADME, organism-based. Particulars: in vivo. A digest of the protocol:
(§1)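 Female SCID mice bore s.c. HT-29 xenografts (5 × 10^6 cells in Matrigel, about 80 mm3). D-lysine 40 mg/kg was co-injected i.v. with 10 μCi (0.37 MBq) of purified 177Lu-conjugate. Tissues were harvested at 24 h, weighed and gamma-counted, reported as %ID/g; mean ± SD, n = 5.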

In the next series the target is Cathepsin B (Homo sapiens, UniProt P07858). Description: Binding affinity to cathepsin B in human HT-29 cells assessed as intracellular adduct formation at 0.74 MBq incubated for 4 hrs in presence of E-64 using 177Lu labelled compound by SDS-PAGE analysis. Format: cell-based. Further details: dose or concentration left out as unconfirmed. A digest of the protocol: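 HT-29 cells (1 × 10^6/well) incubated 4 h at 37 °C with 177Lu conjugate (20 μCi, 0.74 MBq) in 1 mL medium, with or without E-64 (10 μM) or NTSR1 peptide N1 (20 μM). Cells washed and refed; at set times cells pooled, RIPA-lysed with protease inhibitor. Lysates heated 85 °C 2 min, run on 16% tris-glycine SDS-PAGE, and phosphor autoradiography taken after 72 h exposure.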

The nature of series [2]: Drug excretion in SCID mouse xenografted with human HT-29 cells pretreated for 1 hr with colchicine at 1 mg/kg, ip followed by 177Lu labelled compound at 0.37 MBq/mouse, iv measured at 24 hrs by gamma counter analysis. Particulars: in vivo. Format: ADME, organism-based. Summed up:
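Female SCID mice bearing s.c. flank HT-29 xenografts (5 × 10^6 cells in Matrigel, ~80 mm3). Given 10 μCi (0.37 MBq) 177Lu conjugate i.v. by tail vein; groups sacrificed at 4, 24, 72 h. Tissues weighed and gamma-counted as %ID/g, excretion as %ID; n = 5, mean ± SD. Blocking arms: colchicine 1 mg/kg i.p. beforehand, or D-lysine 40 mg/kg co-injected.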

The nature of series [3]: Drug uptake in lung of SCID mouse xenografted with human HT-29 cells using 177Lu labelled compound at 0.37 MBq/mouse, iv co-treated with D-lysine at 40 mg/kg measured at 24 hrs by gamma counter analysis. Type of series: ADME, organism-based. The following applies: in vivo. Summed up: as §1
The nature of series [4]: Ratio of drug uptake in SCID mouse xenograted with human HT-29 cells assessed as tumour retention to drug uptake in spleen of SCID mouse xenografted with human HT-29 cells cotreated with D-lysine at 40 mg/kg measured after 24 hrs using 177Lu labelled compound. Particulars: in vivo. Type of series: ADME, organism-based, Tumor/Spleen. For orientation: In xenograft studies the graft and the host belong to different species.

Series [5] is described as follows: Drug retention in tumor lysates of mouse xenografted with human HT-29 cells assessed as macromolecule associated radioactivity at 29.6 MBq co-treated with D-lysine measured after 72 hrs using 177Lu labelled compound by gamma counter analysis relative to control. The following applies: in vivo. Type of series: ADME, tissue-based, Neoplasm.
Series [6] is described as follows: Ratio of drug uptake in SCID mouse xenograted with human HT-29 cells assessed as tumour retention to drug uptake in blood of SCID mouse xenografted with human HT-29 cells cotreated with D-lysine at 40 mg/kg measured after 24 hrs using 177Lu labelled compound. Type of series: ADME, organism-based, Tumor/Blood. A digest of the protocol: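 HT-29 s.c. xenografts in female SCID mice. 177Lu conjugate given i.v. by tail vein at 10 μCi (0.37 MBq)/mouse, co-injected with D-lysine 40 mg/kg. Tissues were taken at 24 h, weighed and gamma counted. Uptake expressed as %ID/g (n = 5, mean ± SD); tumor-to-tissue ratios derived from these values.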

Series [7] in a line: Drug uptake in liver of SCID mouse xenografted with human HT-29 cells pretreated for 1 hr with colchicine at 1 mg/kg, ip followed by 177Lu labelled compound at 0.37 MBq/mouse, iv measured at 24 hrs by gamma counter analysis. Type of series: ADME, organism-based. The following applies: in vivo. Summed up: (§2)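 HT-29 flank xenografts in female SCID mice (5 × 10^6 cells in Matrigel, about 80 mm3). Colchicine 1 mg/kg was given i.p. before a tail-vein injection of 10 μCi (0.37 MBq) of purified 177Lu-conjugate. Tissues were taken at 24 h, weighed and gamma-counted as %ID/g; mean ± SD, n = 5.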

Series [8] in a line: Drug uptake in small intestine of SCID mouse xenografted with human HT-29 cells pretreated for 1 hr with colchicine at 1 mg/kg, ip followed by 177Lu labelled compound at 0.37 MBq/mouse, iv measured at 24 hrs by gamma counter analysis. Format: ADME, organism-based. Particulars: in vivo. A digest of the protocol:
as §2

Series [9] is described as follows: Drug retention in liver lysates of mouse xenografted with human HT-29 cells assessed as macromolecule associated radioactivity at 29.6 MBq measured after 72 hrs using 177Lu labelled compound by gamma counter analysis relative to control. Type of series: ADME, tissue-based. Particulars: in vivo. A digest of the protocol:
(§3)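 HT-29 xenograft mice given 800 μCi (29.6 MBq) 177Lu conjugate i.v. and killed at 72 h. Tumor, liver and kidney homogenized in RIPA with protease inhibitor and supernatants run on SDS-PAGE autoradiography. Other supernatant aliquots filtered through 10 kDa MWCO devices to give the % macromolecule-associated radioactivity; n = 3.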

Series [10] is described as follows: Drug uptake in stomach of SCID mouse xenografted with human HT-29 cells pretreated for 1 hr with colchicine at 1 mg/kg, ip followed by 177Lu labelled compound at 0.37 MBq/mouse, iv measured at 24 hrs by gamma counter analysis. Type of series: ADME, organism-based. Particulars: in vivo. A digest of the protocol:
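HT-29 xenograft SCID mice pretreated with colchicine 1 mg/kg i.p., then given 177Lu conjugate i.v. at 10 μCi (0.37 MBq)/mouse. Tissues excised at 24 h, weighed and gamma counted for %ID/g (n = 5, mean ± SD).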

A short description of series [11]: Drug uptake in kidney of SCID mouse xenografted with human HT-29 cells pretreated for 1 hr with colchicine at 1 mg/kg, ip followed by 177Lu labelled compound at 0.37 MBq/mouse, iv measured at 24 hrs by gamma counter analysis. Type of series: ADME, organism-based. Particulars: in vivo. Summed up:
as §2

Series [12] is described as follows: Drug retention in kidney lysates of mouse xenografted with human HT-29 cells assessed as macromolecule associated radioactivity at 29.6 MBq measured after 72 hrs using 177Lu labelled compound by gamma counter analysis relative to control. Type of series: ADME, tissue-based. Particulars: in vivo. Summed up:
as §3

A short description of series [13]: Ratio of drug uptake in SCID mouse xenograted with human HT-29 cells assessed as tumour retention to drug uptake in lung of SCID mouse xenografted with human HT-29 cells cotreated with D-lysine at 40 mg/kg measured after 24 hrs using 177Lu labelled compound. Particulars: in vivo. Type of series: ADME, organism-based, Tumor/Lung.
Series [14] is described as follows: Ratio of drug uptake in SCID mouse xenograted with human HT-29 cells assessed as tumour retention to drug uptake in muscle of SCID mouse xenografted with human HT-29 cells cotreated with D-lysine at 40 mg/kg measured after 24 hrs using 177Lu labelled compound. The following applies: in vivo. Type of series: ADME, organism-based, Tumor/Muscle.
Series [15] in a line: Drug uptake in brain of SCID mouse xenografted with human HT-29 cells pretreated for 1 hr with colchicine at 1 mg/kg, ip followed by 177Lu labelled compound at 0.37 MBq/mouse, iv measured at 24 hrs by gamma counter analysis. The following applies: in vivo. Format: ADME, organism-based. A digest of the protocol: as §2

SMILES strings stand for the structures. The source made the active and inactive calls. No cut-off for these calls is given here.

As usually defined, the Kp is tissue or fluid exposure divided by exposure in the circulation. For the compound `Cc1cc(O)cc(C)c1C[C@H](NC(=O)[C@@H]1CCCN1C(=O)[C@H](CCCNC(=N)N)NC(=O)[C@H](CCCNC(=N)N)N(C)C(=O)[C@@H]1CCCN1C(=O)[C@H](CCCCN)NC(=O)[C@@H](CO)NC(=O)[C@@H](CO)NC(=O)[C@@H](CO)NC(=O)[C@H](Cc1cn(CCNC(=O)[C@H](CCCNC(=N)N)NC(=O)[C@H](CC(C)C)NC(=O)C2OC2C(=O)O)nn1)NC(=O)CN1CCN(CC(=O)O)CCN(CC(=O)O)CCN(CC(=O)O)CC1)C(=O)N[C@H](C(=O)N[C@@H](CC(C)C)C(=O)O)C(C)(C)C` (stereo partly specified), the Drug uptake amounted to 34 % ID/g in series [1]; 0.41 % ID/g in [3]; 80% in [5]; 1.4 % ID/g in series [7]; 2.2 % ID/g in series [8]; 80% in series [9]. Besides, the Drug uptake in [10] was 0.29 % ID/g; in [11], 26 % ID/g; in [12] it was 80%; in [15], 0.07 % ID/g. Also, the outcome at Cathepsin B was Active. Further, in series [2], the Drug excretion turned out to be 85 %ID. The Ratio in series [4] is given as 8; in series [13] it was 15; in [14] it was 250. Moreover, in [6], the concentration ratio (Kp) at 24 h worked out at 299.
